One assay relates to Hepatitis C virus. Description: Antiviral activity against HCV replication. Format: functional, organism-based, Hepacivirus hominis.
Another assay concerns Huh-7. Description: Cytotoxicity against Huh7 cells by MTS assay. Format: functional. Particulars: Homo sapiens. Summed up:
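Cells exposed to compound for 96 h; viability read by MTS tetrazolium reduction (non-radioactive cell proliferation kit); CC50 taken as the 50% cytotoxic concentration.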

By EC90 is commonly meant the concentration at which the effect reaches the 90% level. Low values mean an effect from little substance, high ones a need for much substance. One may read the CC50 as the concentration at which the toxic effect on the cells reaches its halfway point. `C[C@@]1(F)[C@H](O)[C@@H](CO)O[C@H]1n1cnc2c(O)nc(N)nc21`: the 90% effect level in the assay with Hepatitis C virus (EC90) was put at 56 µM. Also, in the assay on Huh-7, the CC50 was > 100 µM.

In the assay with Hepatitis C virus, `C[C@@]1(O)[C@H](O)[C@@H](CO)O[C@H]1n1cnc2c(N)ncnc21` registered an EC90 of 1.4 µM. This molecule also showed a 50% cytotoxic concentration (CC50) in the assay on Huh-7 of 15 µM.

In turn, `C[C@@]1(F)[C@H](O)[C@@H](CO)O[C@H]1n1cnc2c(Cl)ncnc21` showed a concentration for an effect of 90% (EC90) in the assay with Hepatitis C virus of 88.2 µM. Besides, in the assay with Huh-7, it took 27.1 µM to reach half-maximal cytotoxicity (CC50).

For `C[C@@]1(F)[C@H](O)[C@@H](CO)O[C@H]1n1cnc2c(N)ncnc21`, in the assay with Hepatitis C virus, the EC90 was > 100 µM. Also, in the assay with Huh-7, the cytotoxic concentration (CC50) is > 100 µM.

Turning to `C[C@@]1(O)[C@H](O)[C@@H](CO)O[C@H]1n1cnc2c(=O)[nH]c(N)nc21` [2'-B-METHYL-GUANOSINE], the EC90 in the assay on Hepatitis C virus was determined as 10.8 µM. In the assay with Huh-7, the half-maximal cytotoxic concentration (CC50) was > 100 µM.

For `C[C@@]1(F)[C@H](O)[C@@H](CO)O[C@H]1n1cnc2c(Cl)nc(N)nc21`, it took 62.4 µM to reach the 90% level in the assay with Hepatitis C virus (EC90). Moreover, in the assay with Huh-7, the half-maximal cytotoxic concentration (CC50) was > 100 µM.

The values are drawn from ChEMBL document CHEMBL1139016, “Synthesis and antiviral activity of 2'-deoxy-2'-fluoro-2'-C-methyl purine nucleosides as inhibitors of hepatitis C virus RNA replication” (Bioorg Med Chem Lett, 2006).
